The values that follow come from ChEMBL document CHEMBL3108697, “Design of an amide N-glycoside derivative of β-glucogallin: a stable, potent, and specific inhibitor of aldose reductase” (J Med Chem, 2014).

Activity calls are given as the source filed them. The rule behind the calls is not given here.

The target in series [1] is T1, Aldo-keto reductase family 1 member B1 (Homo sapiens, UniProt P15121). Briefly: Inhibition of human recombinant AKR1B1 expressed in Escherichia coli using DL-glyceraldehyde as substrate after 5 mins by spectrophotometry. An outline of the steps: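 Enzyme inhibition was tested with recombinant human AKR1B1, using the natural substrate glyceraldehyde.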
Series [2] addresses T1, Aldo-keto reductase family 1 member B1. The experiment in a line: Inhibition of human AKR1B1 expressing in PAR40 C57BL6 mouse lens assessed as inhibition of glucose-induced sorbitol accumulation at 25 to 50 uM after 72 hrs by colorimetric assay. Particulars: Lens of camera-type eye. The essentials:
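Lenses were taken from transgenic mice overexpressing human AKR1B1, and from wild-type mice. They were cultured ex vivo with 27.5 mM glucose and given vehicle (H₂O) or compound at 25 and 50 μM for 72 h. Sorbitol accumulation was measured.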

The target of series [3] is Aldo-keto reductase family 1 member B1 (Mus musculus) (UniProt P45376). Briefly: Inhibition of AKR1B1 in mouse RAW264.7 cells assessed as inhibition of sorbitol accumulation at 50 uM after 24 hrs by colorimetric assay. Type of series: cell-based. The essentials: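 Raw264.7 murine macrophages were incubated with compound for 24 h, then harvested. Intracellular sorbitol accumulation served as the read-out of AKR1B1 activity.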

Series [4] can be described thus: Drug degradation in aqueous sulfuric acid solution at 250 uM at pH 0.33 at 80 degC after 30 mins by HPLC analysis. Particulars: buffer, pH 0.33, 0.5 h. In kind it is physicochemical. The essentials: (§1)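 Compound kept in aqueous sulfuric acid (pH = 0.33) with heating at 80 °C. Intact compound remaining was quantified by HPLC against calibration curves.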
The nature of series [5]: Drug degradation in aqueous sulfuric acid solution at 250 uM at pH 0.33 at 80 degC after 15 mins by HPLC analysis. The note with it: read-out: Drug degradation. Type of series: physicochemical. An outline of the steps:
as §1

Series [6] concerns the target T2, Aldo-keto reductase family 1 member A1 (Homo sapiens) (UniProt P14550).
T2 sequence (whole entry): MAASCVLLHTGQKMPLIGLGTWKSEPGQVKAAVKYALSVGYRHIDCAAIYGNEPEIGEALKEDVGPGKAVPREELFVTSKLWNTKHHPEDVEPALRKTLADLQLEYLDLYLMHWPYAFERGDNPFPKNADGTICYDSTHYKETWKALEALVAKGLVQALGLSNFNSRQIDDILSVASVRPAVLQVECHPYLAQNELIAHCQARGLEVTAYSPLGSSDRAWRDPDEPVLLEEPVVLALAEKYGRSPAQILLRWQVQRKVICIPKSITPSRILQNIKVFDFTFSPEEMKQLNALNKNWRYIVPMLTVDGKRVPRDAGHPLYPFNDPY
The experiment in a line: Inhibition of AKR1A1 (unknown origin) using DL-glyceraldehyde as substrate at 15 uM after 5 mins by spectrophotometry.

The target in series [7] is Aldo-keto reductase family 1 member B10 (Homo sapiens) (UniProt O60218). The experiment in a line: Inhibition of AKR1B10 (unknown origin) using DL-glyceraldehyde as substrate at 15 uM after 5 mins by spectrophotometry.
Series [8] can be described thus: Stability of the compound in aqueous sulfuric acid solution assessed as compound remaining at 250 uM at pH 0.33 at 80 degC after 6 days by HPLC analysis. In kind it is physicochemical. Particulars: read-out: Stability. The essentials:
as §1

Sequence of Aldo-keto reductase family 1 member B10 (Homo sapiens) (O60218 whole entry, looked up): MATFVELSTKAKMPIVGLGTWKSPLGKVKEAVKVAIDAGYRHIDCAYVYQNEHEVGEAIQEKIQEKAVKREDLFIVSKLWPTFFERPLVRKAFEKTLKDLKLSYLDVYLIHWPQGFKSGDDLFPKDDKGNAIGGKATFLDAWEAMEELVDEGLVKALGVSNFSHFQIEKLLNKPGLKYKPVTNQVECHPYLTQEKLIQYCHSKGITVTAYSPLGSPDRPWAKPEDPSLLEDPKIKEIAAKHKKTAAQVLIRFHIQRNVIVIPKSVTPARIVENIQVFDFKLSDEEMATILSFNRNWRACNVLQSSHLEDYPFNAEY

For the molecule `OC[C@H]1O[C@@H](OCc2cn(Cc3cc(O)c(O)c(O)c3)nn2)[C@H](O)[C@@H](O)[C@@H]1O`, in series [1], the inhibition entry is “inactive”.
Take `O=C(O[C@@H]1O[C@H](CO)[C@@H](O)[C@H](O)[C@H]1O)c1cc(O)c(O)c(O)c1`: the inhibition in series [2] came out at 74%; in series [3] it was 50%. Besides, the Stability entry in series [4] is given as “Unstable”. Moreover, the degraded at 0.25 h, 250 µM in series [5] worked out at 76%. Moreover, the inhibition entry in series [6] and in series [7] was “inactive” throughout. Further, the IC50 in series [1] was 8 µM.
Take `O=C(N[C@@H]1O[C@H](CO)[C@@H](O)[C@H](O)[C@H]1O)c1cc(O)c(O)c(O)c1`: the inhibition in series [2] is 80%; in series [3], 50%. Also, the remaining at 144 h, 250 µM in series [8] is 96%. For the same molecule, the inhibition entry in series [6] and in series [7] was “inactive” throughout. The half-inhibitory concentration (IC50) in series [1] stood at 9 µM.
For `OC[C@H]1O[C@@H](n2cc(-c3cc(O)c(O)c(O)c3)nn2)[C@H](O)[C@@H](O)[C@@H]1O`, the inhibition entry in series [1] was “inactive”.
For `OC[C@H]1O[C@@H](OCCc2cc(O)c(O)c(O)c2)[C@H](O)[C@@H](O)[C@@H]1O`, in series [1], the inhibition result is “inactive”.
With `O=C(Cc1cc(O)c(O)c(O)c1)N[C@@H]1O[C@H](CO)[C@@H](O)[C@H](O)[C@H]1O`, in series [1], the inhibition entry was “inactive”.
As to `OC[C@H]1O[C@@H](OCCCc2cc(O)c(O)c(O)c2)[C@H](O)[C@@H](O)[C@@H]1O`, in series [1], the inhibition result was “inactive”.
